Measurements: ChEMBL document CHEMBL5712912, “Abnormal overexpression of G9a in melanoma cells promotes cancer progression via upregulation of the Notch1 signaling pathway” (Aging (Albany NY), 2020)
Calls of active or inactive are those of the source. No cut-off for these calls is given here.

Legend:
A-375 [1] = test: Cytotoxicity against human A-375 cells assessed as effect on cell survival at <0.5 nM by CCK-8 assay; type: functional, cell-based
A-375 [2] = test: Cytotoxicity against human A-375 cells assessed as reduction in cell viability by CCK-8 assay; type: functional, cell-based
Procedure, shortened: (§1)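 CCK8 proliferation assay. M14 or A375 cells, NICD plasmid-transfected where stated, were seeded at about 1000 cells per well, with 0.1% DMSO-treated cells as control. CCK8 reagent was added every 24 h and incubated 90 min at 37 °C, then OD read at 450 nm to build a proliferation curve. IC50 came from a dose-dependent viability series in A375.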

[3] = molecular target: T1, Histone-lysine N-methyltransferase EHMT2 (Homo sapiens) (UniProt Q96KQ7); test: Inhibition of G9a in human A-375 cells assessed as decrease in Notch1 expression at 2 uM by Western blot analysis; type: cell-based
T1 sequence (whole entry): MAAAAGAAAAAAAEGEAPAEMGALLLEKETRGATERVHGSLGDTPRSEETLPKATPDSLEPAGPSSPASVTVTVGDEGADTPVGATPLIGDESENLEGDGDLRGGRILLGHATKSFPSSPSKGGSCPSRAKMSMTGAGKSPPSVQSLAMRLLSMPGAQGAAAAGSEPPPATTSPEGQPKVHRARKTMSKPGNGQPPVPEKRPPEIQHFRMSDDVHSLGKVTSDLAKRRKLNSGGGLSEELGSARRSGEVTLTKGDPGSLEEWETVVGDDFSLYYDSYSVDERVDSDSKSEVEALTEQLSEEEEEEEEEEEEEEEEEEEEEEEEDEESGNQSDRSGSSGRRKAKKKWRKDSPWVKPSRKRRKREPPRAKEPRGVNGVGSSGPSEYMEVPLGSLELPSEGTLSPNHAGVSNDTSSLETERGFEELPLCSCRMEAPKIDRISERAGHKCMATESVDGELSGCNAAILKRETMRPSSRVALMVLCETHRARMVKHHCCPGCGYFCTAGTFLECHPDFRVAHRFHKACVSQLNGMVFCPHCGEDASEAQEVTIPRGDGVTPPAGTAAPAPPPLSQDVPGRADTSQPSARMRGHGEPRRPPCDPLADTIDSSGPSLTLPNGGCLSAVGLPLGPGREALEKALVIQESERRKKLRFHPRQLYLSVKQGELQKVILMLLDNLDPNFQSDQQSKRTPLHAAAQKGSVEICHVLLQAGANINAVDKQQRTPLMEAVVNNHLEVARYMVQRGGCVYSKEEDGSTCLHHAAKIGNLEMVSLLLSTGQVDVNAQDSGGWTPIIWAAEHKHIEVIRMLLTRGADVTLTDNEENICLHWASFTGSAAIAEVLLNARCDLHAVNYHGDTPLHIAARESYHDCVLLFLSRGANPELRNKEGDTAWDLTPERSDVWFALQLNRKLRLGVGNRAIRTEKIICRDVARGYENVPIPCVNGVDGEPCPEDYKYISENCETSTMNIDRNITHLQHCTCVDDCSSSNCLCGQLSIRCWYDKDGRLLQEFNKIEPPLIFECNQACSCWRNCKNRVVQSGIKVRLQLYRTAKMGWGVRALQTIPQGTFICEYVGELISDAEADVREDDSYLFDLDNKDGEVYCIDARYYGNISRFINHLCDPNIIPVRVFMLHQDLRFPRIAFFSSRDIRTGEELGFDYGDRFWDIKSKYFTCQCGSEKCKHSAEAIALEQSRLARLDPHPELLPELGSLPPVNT

[4] = molecular target: T1, Histone-lysine N-methyltransferase EHMT2 (Homo sapiens); test: Inhibition of G9a in human A-375 cells assessed as decrease in Hes1 expression at 2 uM by Western blot analysis; type: cell-based
[5] = molecular target: T1, Histone-lysine N-methyltransferase EHMT2 (Homo sapiens); test: Inhibition of G9a in human A-375 cells assessed as decrease in H3K9me2 expression at 2 uM by Western blot analysis; type: cell-based
[6] = molecular target: T1, Histone-lysine N-methyltransferase EHMT2 (Homo sapiens); test: Inhibition of G9a in human M14 cells assessed as decrease in Notch1 expression at 2 uM by Western blot analysis; type: cell-based
[7] = molecular target: T1, Histone-lysine N-methyltransferase EHMT2 (Homo sapiens); test: Inhibition of G9a in human M14 cells assessed as decrease in Hes1 expression at 2 uM by Western blot analysis; type: cell-based
[8] = molecular target: T1, Histone-lysine N-methyltransferase EHMT2 (Homo sapiens); test: Inhibition of G9a in human M14 cells assessed as decrease in H3K9me2 expression at 2 uM by Western blot analysis; type: cell-based
A-375 [9] = test: Antiproliferative activity against human A-375 cells assessed as reduction in cell proliferation at 2 uM by CCK-8 assay; type: functional, cell-based; procedure, shortened: as §1
M14 [10] = test: Antiproliferative activity against human M14 cells assessed as reduction in cell proliferation at 2 uM by CCK-8 assay; type: functional, cell-based; procedure, shortened: as §1
A-375 [11] = test: Antiproliferative activity against human A-375 cells overexpressing NICD assessed as reduction in cell proliferation at 2 uM by CCK-8 assay; type: functional, cell-based; procedure, shortened: as §1
M14 [12] = test: Antiproliferative activity against human M14 cells overexpressing NICD assessed as reduction in cell proliferation at 2 uM by CCK-8 assay; type: functional, cell-based; procedure, shortened: as §1
A-375 [13] = test: Antiinvasive activity against human A-375 cells at 2 uM by transwell assay; type: functional, cell-based
Procedure, shortened: (§2)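 Transwell assay in M14 or A375 cells cultured in high-glucose DMEM with 10% FBS and penicillin/streptomycin; NICD overexpression plasmid transfected with Lipofectamine 2000. Invasion inserts coated with Matrigel diluted 1:6 in serum-free 1640 medium and set at 37 °C for 4 h; migration inserts uncoated, 5000 cells seeded. Control cells received DMSO. Migrated or invaded cells counted.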

M14 [14] = test: Antiinvasive activity against human M14 cells at 2 uM by transwell assay; type: functional, cell-based; procedure, shortened: as §2
A-375 [15] = test: Antimigratory activity against human A-375 cells at 2 uM by transwell assay; type: functional, cell-based; procedure, shortened: as §2
M14 [16] = test: Antimigratory activity against human M14 cells at 2 uM by transwell assay; type: functional, cell-based; procedure, shortened: as §2
A-375 [17] = test: Antiinvasive activity against human A-375 cells overexpressing NICD at 2 uM by transwell assay; type: functional, cell-based; procedure, shortened: as §2
M14 [18] = test: Antiinvasive activity against human M14 cells overexpressing NICD at 2 uM by transwell assay; type: functional, cell-based; procedure, shortened: as §2
A-375 [19] = test: Antimigratory activity against human A-375 cells overexpressing NICD at 2 uM by transwell assay; type: functional, cell-based; procedure, shortened: as §2
M14 [20] = test: Antimigratory activity against human M14 cells overexpressing NICD at 2 uM by transwell assay; type: functional, cell-based; procedure, shortened: as §2
A-375 [21] = test: Induction of apoptosis in human A-375 cells assessed as necrotic cells at 2 uM by Annexin V-FITC/PI staining based flow cytometry (reference value: 1.34%); type: functional
A-375 [22] = test: Induction of apoptosis in human A-375 cells assessed as late apoptotic cells at 2 uM by Annexin V-FITC/PI staining based flow cytometry (reference value: 3.10%); type: functional
A-375 [23] = test: Induction of apoptosis in human A-375 cells assessed as live cells at 2 uM by Annexin V-FITC/PI staining based flow cytometry (reference value: 95.1%); type: functional
A-375 [24] = test: Induction of apoptosis in human A-375 cells assessed as early apoptotic cells at 2 uM by Annexin V-FITC/PI staining based flow cytometry (reference value: 0.43%); type: functional

Question: For COc1cc2c(NC3CCN(C(C)C)CC3)nc(N3CCC(F)(F)CC3)nc2cc1OCCCN1CCCC1, which Activity (A-375 [1]) is on record?
Answer: Its Activity is “inactive”.

Question: And the Activity (A-375 [2])?
Answer: The Activity was “Dose-Dependent Effect”.

Question: What about the IC50 (A-375 [2]) of the same molecule?
Answer: Its IC50 is 3.06 µM.

Question: What about the inhibition [3] of the same molecule?
Answer: Its inhibition is “Active”.

Question: And the inhibition [4]?
Answer: Its inhibition is “Active”.

Question: What about the inhibition [5] of the same molecule?
Answer: The inhibition was “Active”.

Question: What about the inhibition [6] of the same molecule?
Answer: The inhibition was “Active”.

Question: And the inhibition [7]?
Answer: Its inhibition is “Active”.

Question: What about the inhibition [8] of the same molecule?
Answer: The inhibition was “Active”.

Question: And the Activity (A-375 [9])?
Answer: Its Activity is “Active”.

Question: And the Activity (M14 [10])?
Answer: The Activity was “Active”.

Question: What about the Activity (A-375 [11]) of the same molecule?
Answer: Its Activity is “inactive”.

Question: And the Activity (M14 [12])?
Answer: Its Activity is “inactive”.

Question: And the Activity (A-375 [13])?
Answer: The Activity was “Active”.

Question: What about the Activity (M14 [14]) of the same molecule?
Answer: Its Activity is “Active”.

Question: And the Activity (A-375 [15])?
Answer: The Activity was “Active”.

Question: And the Activity (M14 [16])?
Answer: The Activity was “Active”.

Question: And the Activity (A-375 [17])?
Answer: The Activity was “inactive”.

Question: And the Activity (M14 [18])?
Answer: Its Activity is “inactive”.

Question: And the Activity (A-375 [19])?
Answer: The Activity was “inactive”.

Question: And the Activity (M14 [20])?
Answer: Its Activity is “inactive”.

Question: What about the Activity (A-375 [21]) of the same molecule?
Answer: Its Activity is 0.27%.

Question: What about the Activity (A-375 [22]) of the same molecule?
Answer: Its Activity is 5.17%.

Question: And the Activity (A-375 [23])?
Answer: The Activity was 89.8%.

Question: And the Activity (A-375 [24])?
Answer: Its Activity is 4.8%.
